{"source": "ChEMBL document CHEMBL1649225", "about": "“Artemisone and artemiside control acute and reactivated toxoplasmosis in a murine model” (Antimicrob Agents Chemother, 2009)", "key": {"[1]": {"system": "Toxoplasma gondii", "experiment": "(§1) Antiparasitic activity against Toxoplasma gondii PRU-Luc-GFP type 2 infected in CD1 mouse acute toxoplasmosis model assessed as decrease in parasite burden at 10 mg/kg, sc administered once daily for 8 days measured after 25 days post-infection by luciferase reporter gene based assay", "format": "functional, organism-based", "design": "dose 10 mg/kg", "how_it_was_run": "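Female CD1 mice, 8–10 weeks old, infected i.p. with 10⁶ PRU-Luc-GFP tachyzoites. Dosed s.c. at 10 mg/kg daily for 8 days. Imaged every 2 days over 25 days under mild isoflurane anesthesia after i.p. firefly luciferin D at […]. Output in relative light units as a relative index of infection severity. Four repeats, n = 3 or 4 per group; one representative experiment shown.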"}, "[2]": {"system": "Toxoplasma gondii", "experiment": "Antiparasitic activity against Toxoplasma gondii PRU-Luc-GFP type 2 infected in CD1 mouse acute toxoplasmosis model assessed as mouse survival at 10 mg/kg, sc administered once daily for 8 days measured after 25 days post-infection", "format": "functional", "details": "PRU-Luc-GFP type 2, sc, route subcutaneous", "how_it_was_run": "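Female CD1 outbred mice, 8–10 weeks old, infected i.p. with 10⁶ PRU-Luc-GFP type II tachyzoites in 0.2 ml PBS. Compounds given s.c. at 10 mg/kg daily for 8 days. Survival followed for 25 days; three experiments combined, n = 3 or 4 per group.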"}, "[3]": {"system": "HFF", "experiment": "Cytotoxicity against HFF", "format": "cell-based", "details": "human"}, "[4]": {"system": "Toxoplasma gondii", "experiment": "Antiparasitic activity against Toxoplasma gondii RH infected in human foreskin fibroblasts monolayer after 72 hrs by bacterial beta-galactosidase reporter gene assay", "format": "functional, organism-based", "how_it_was_run": "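RH clone 2F expressing bacterial β-galactosidase, grown as tachyzoites in HFF monolayers in DMEM with 10% FBS. Compounds from DMSO stocks stored at −80°C in single-use aliquots. Tested at 0.010–1.0 μM for 72 h at 37°C. Medium then removed and β-galactosidase activity read at 570 nm.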"}, "[5]": {"system": "Toxoplasma gondii", "experiment": "(§2) Antiparasitic activity against Toxoplasma gondii PRU-Luc-GFP type 2 infected in 400 mg/kg sulfadiazine-pretreated INFgamma-deficient C57BL/6 mouse reactivated toxoplasmosis model assessed as mouse survival at 10 mg/kg, sc at once daily for 8 days administered 2 days after sulfadiazine discontinuation measured on day 25 post infection after compound withdrawal", "format": "functional, organism-based", "how_it_was_run": "(§3)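 Female IFN-γ−/− mice on C57BL/6 background, 8–10 weeks old, kept specific pathogen-free. Infected orally with 20 PRU-Luc-GFP tissue cysts taken from brains of chronically infected wild-type mice. Sulfadiazine in drinking water for 3 weeks from day 2. Compounds given s.c. at 10 mg/kg daily for 8 days, starting 2 days after sulfadiazine stopped. Survival monitored; three experiments combined, n = 3–5 per group.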"}, "[6]": {"system": "Toxoplasma gondii", "experiment": "as §2, with “18” for “25”", "format": "functional, organism-based", "how_it_was_run": "as §3"}, "[7]": {"experiment": "Partition coefficient, log P of the compound", "format": "physicochemical", "details": "octanol/water"}, "[8]": {"system": "Toxoplasma gondii", "experiment": "as §2, with “discontinuation” for “discontinuation measured on day 25 post infection after compound withdrawal”", "format": "functional", "how_it_was_run": "as §3"}, "[9]": {"system": "Toxoplasma gondii", "experiment": "as §1, with “parasite-induced cyst formation in mouse brain” for “parasite burden”", "format": "functional, organism-based", "design": "dose 10 mg/kg", "how_it_was_run": "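Female CD1 mice, 8–10 weeks old, infected i.p. with 10⁶ PRU-Luc-GFP tachyzoites and dosed s.c. at 10 mg/kg daily for 8 days. At 25 days post-infection, brains were homogenized in 1.0 ml PBS, pH 7.2. Cysts counted by bright-field or phase-contrast microscopy at ×40 in four 20-μl aliquots and total cysts per brain estimated. Three experiments combined, n = 2 per group.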"}, "[10]": {"experiment": "Partition coefficient, log P of the compound at pH 2", "format": "physicochemical", "details": "octanol/water"}}, "note": "Activity calls are given as the source filed them. The calls are words filed in the database; no cut-off is given here.", "data": [{"smiles": "C[C@H]1[C@H](N2CCS(=O)(=O)CC2)O[C@@H]2O[C@@]3(C)CC[C@H]4[C@H](C)CC[C@@H]1[C@@]24OO3", "note": "[ARTEMIFONE]", "values": [{"measurement": "Activity", "setting": "[1]", "value": "Active"}, {"measurement": "survival at 10 mg/kg", "setting": "[2]", "value": 50, "unit": "%"}, {"measurement": "Activity", "setting": "[3]", "value": "Non-toxic"}, {"measurement": "EC50", "setting": "[4]", "value": 120, "unit": "nM"}, {"measurement": "EC90", "setting": "[4]", "value": 176, "unit": "nM"}, {"measurement": "Activity", "setting": "[5]", "value": "inactive"}, {"measurement": "Activity", "setting": "[6]", "value": "inactive"}, {"measurement": "logP", "setting": "[7]", "value": 2.49}, {"measurement": "Survival", "setting": "[8]", "value": 60, "unit": "%"}]}, {"smiles": "C[C@@H]1CC[C@H]2[C@@H](C)C(=O)O[C@@H]3O[C@@]4(C)CC[C@@H]1[C@]32OO4", "note": "[ARTEMISININ]", "values": [{"measurement": "Activity", "setting": "[1]", "value": "inactive"}, {"measurement": "Activity", "setting": "[9]", "value": "inactive"}, {"measurement": "logP", "setting": "[7]", "value": 2.94}]}, {"smiles": "C[C@H]1[C@H](N2CCSCC2)O[C@@H]2O[C@@]3(C)CC[C@H]4[C@H](C)CC[C@@H]1[C@@]24OO3", "note": "[ARTEMISIDE]", "values": [{"measurement": "Activity", "setting": "[1]", "value": "Active"}, {"measurement": "survival at 10 mg/kg", "setting": "[2]", "value": 60, "unit": "%"}, {"measurement": "Activity", "setting": "[3]", "value": "Non-toxic"}, {"measurement": "Activity", "setting": "[9]", "value": "Active"}, {"measurement": "EC50", "setting": "[4]", "value": 108, "unit": "nM"}, {"measurement": "EC90", "setting": "[4]", "value": 167, "unit": "nM"}, {"measurement": "Activity", "setting": "[5]", "value": "inactive"}, {"measurement": "Activity", "setting": "[6]", "value": "inactive"}, {"measurement": "logP", "setting": "[7]", "value": 4.97}, {"measurement": "Survival", "setting": "[8]", "value": 80, "unit": "%"}]}, {"smiles": "C[C@@H]1CC[C@H]2[C@@H](C)C(c3ccc(F)cc3)O[C@@H]3O[C@@]4(C)CC[C@@H]1[C@]32OO4", "note": "(some centres not stated)", "values": [{"measurement": "Activity", "setting": "[3]", "value": "Non-toxic"}, {"measurement": "EC50", "setting": "[4]", "value": 182, "unit": "nM"}, {"measurement": "EC90", "setting": "[4]", "value": 271, "unit": "nM"}, {"measurement": "logP", "setting": "[7]", "value": 5.18}]}, {"smiles": "C[C@H]1[C@H](NS(N)(=O)=O)O[C@@H]2O[C@@]3(C)CC[C@H]4[C@H](C)CC[C@@H]1[C@@]24OO3", "values": [{"measurement": "Activity", "setting": "[3]", "value": "Non-toxic"}, {"measurement": "EC50", "setting": "[4]", "value": 158, "unit": "nM"}, {"measurement": "EC90", "setting": "[4]", "value": 235, "unit": "nM"}, {"measurement": "logP", "setting": "[7]", "value": 3.36}]}, {"smiles": "C[C@H]1[C@H](N2CCN(c3ncccn3)CC2)O[C@@H]2O[C@@]3(C)CC[C@H]4[C@H](C)CC[C@@H]1[C@@]24OO3", "values": [{"measurement": "Activity", "setting": "[3]", "value": "Non-toxic"}, {"measurement": "EC50", "setting": "[4]", "value": 156, "unit": "nM"}, {"measurement": "EC90", "setting": "[4]", "value": 263, "unit": "nM"}, {"measurement": "logP", "setting": "[7]", "value": 4.78}]}, {"smiles": "C[C@H]1[C@H](N2CCN(Cc3ccccc3)CC2)O[C@@H]2O[C@@]3(C)CC[C@H]4[C@H](C)CC[C@@H]1[C@@]24OO3", "values": [{"measurement": "Activity", "setting": "[3]", "value": "Non-toxic"}, {"measurement": "EC50", "setting": "[4]", "value": 213, "unit": "nM"}, {"measurement": "EC90", "setting": "[4]", "value": 339, "unit": "nM"}, {"measurement": "logP", "setting": "[7]", "value": 5.62}]}, {"smiles": "C[C@H]1[C@H](OC(=O)CCC(=O)O)O[C@@H]2O[C@@]3(C)CC[C@H]4[C@H](C)CC[C@@H]1[C@@]24OO3", "note": "[ARTESUNATE]", "values": [{"measurement": "logP", "setting": "[10]", "value": 2.77}, {"measurement": "Activity", "setting": "[3]", "value": "Non-toxic"}, {"measurement": "EC50", "setting": "[4]", "value": 213, "unit": "nM"}, {"measurement": "EC90", "setting": "[4]", "value": 368, "unit": "nM"}]}]}
